Published values gathered from unrelated publications.
Compare with care: the assays were run in different laboratories.
Cell line: K562
Read-out: cell growth or viability

C=CC(C)(C)c1[nH]cnc1/C=C1/NC(=O)[C@H](C(C)C)NC1=O  IC50 (MTT): 1.77 µM
O=C(NO)c1ccc(Cn2cnc3c(Nc4ccc(F)c(Cl)c4)ncnc32)cc1  IC50 (MTT; 72 h): 7.35 µM
N/C(=N\O)c1ccc(-c2cc(CNc3cccc4cccnc34)on2)cc1  IC50 (MTS; 72 h): 86.6 µM
CC(C)=CCc1ncc(/C=C2\NC(=O)[C@H](C(C)C)NC2=O)[nH]1  IC50 (MTT): > 15 µM
COc1ccc(Nc2ncnc3c2ncn3Cc2ccc(C(=O)NO)cc2)cc1  IC50 (MTT; 72 h): 3.7 µM
O=c1cc(OCc2cc(-c3ccc(C(F)(F)F)cc3)no2)c2ccccc2o1  IC50 (MTS; 72 h): > 100 µM
CN1CCC(NC2CCc3[nH]c4c(C(N)=O)ccc(-c5ccccc5Cl)c4c3C2)CC1 (centres unmarked)  IC50 (96 h): 0.0214 µM
c1ccc(-c2cc(CNc3cccc4cccnc34)on2)nc1  IC50 (MTS; 72 h): 79.7 µM
O=C(NO)c1ccc(Cn2cnc3c(Nc4ccc(Cl)cc4)ncnc32)cc1  IC50 (MTT; 72 h): 13.8 µM
COc1cccc2c1C(=O)c1c(O)c3c(c(O)c1C2=O)C[C@@](O)(C(=O)CO)C[C@@H]3O[C@H]1C[C@H](N)[C@H](O)[C@H](C)O1  IC50: 0.13 µM
Cc1sc2c(c1C)C(c1ccc(Cl)cc1)=N[C@@H](CC(=O)NCCCCNC(=O)COc1cccc3c1C(=O)N(C1CCC(=O)NC1=O)C3=O)c1nnc(C)n1-2 (some centres unmarked)  IC50 (CCK-8; 72 h): 0.73 µM
